# Data as given in ChEMBL document CHEMBL1146754, “Estrogen receptor ligands. Part 4: The SAR of the syn-dihydrobenzoxathiin SERAMs” (Bioorg Med Chem Lett, 2004).
# Tests used:
# Estrogen receptor [1] = target: T1, Estrogen receptor (Homo sapiens, UniProt P03372); assay: Potency in cellular transactivation assay utilizing HEK293 cells stably co-transfected with human estrogen receptor alpha and the alkaline phosphatase reporter gene.; format: functional, cell-based
# T1 sequence (P03372 whole entry): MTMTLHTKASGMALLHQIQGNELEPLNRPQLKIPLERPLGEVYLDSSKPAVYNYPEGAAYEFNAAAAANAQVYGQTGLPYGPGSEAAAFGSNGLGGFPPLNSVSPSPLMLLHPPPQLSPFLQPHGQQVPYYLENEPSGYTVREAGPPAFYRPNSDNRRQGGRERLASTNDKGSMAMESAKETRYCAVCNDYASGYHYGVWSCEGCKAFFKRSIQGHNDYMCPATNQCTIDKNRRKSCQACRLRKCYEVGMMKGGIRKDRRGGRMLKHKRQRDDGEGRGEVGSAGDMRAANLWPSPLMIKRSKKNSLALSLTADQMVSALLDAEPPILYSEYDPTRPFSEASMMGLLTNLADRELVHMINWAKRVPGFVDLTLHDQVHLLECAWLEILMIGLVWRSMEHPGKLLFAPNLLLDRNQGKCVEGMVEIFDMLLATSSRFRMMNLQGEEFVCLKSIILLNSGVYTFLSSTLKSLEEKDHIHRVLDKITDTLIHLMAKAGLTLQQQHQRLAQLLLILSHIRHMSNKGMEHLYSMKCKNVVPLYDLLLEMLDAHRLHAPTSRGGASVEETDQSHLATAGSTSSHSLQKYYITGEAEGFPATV
# [2] = target: T2, Estrogen receptor (Rattus norvegicus) (UniProt P06211+Q62986); conditions: at 1 mg/kg
# Estrogen receptor beta [3] = target: T3, Estrogen receptor beta (Homo sapiens, UniProt Q92731)
# [4] = (§1) Plasma clearance of the compound in female Sprague-Dawley rats; format: ADME, organism-based; conditions: female, Sprague-Dawley, rat, plasma
# In short: (§2)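 Female Sprague–Dawley rats were dosed intravenously at 1 mpk (n = 2) and orally at 2 mpk (n = 3) for pharmacokinetic evaluation.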
# [5] = target: T2, Estrogen receptor (Rattus norvegicus); conditions: at 1 mg/kg; remark: listed apart in the source
# [6] = (§3) Bioavailability in rat (Sprague-Dawley) (female); format: ADME, organism-based; conditions: female, Sprague-Dawley, in vivo; in short: as §2
# Estrogen receptor beta [7] = target: T3, Estrogen receptor beta; assay: Potency in cellular transactivation assay utilizing HEK293 cells stably co-transfected with human estrogen receptor beta and the alkaline phosphatase reporter gene; format: functional, cell-based
# Estrogen receptor [8] = target: T1, Estrogen receptor
# [9] = (§4) Half life period in female Sprague-Dawley rats; format: ADME, organism-based; conditions: female, Sprague-Dawley, rat, in vivo; in short: as §2
# Estrogen receptor beta [10] = target: T3, Estrogen receptor beta; assay: Agonist effect in transcriptional activation in HEK293 cells expressing human estrogen receptor beta; NA= not active; format: functional, cell-based
# Estrogen receptor [11] = target: T1, Estrogen receptor; assay: Agonist effect in transcriptional activation in HEK293 cells expressing human estrogen receptor alpha; NA= not active; format: functional, cell-based
# Rattus norvegicus [12] = organism: Rattus norvegicus; assay: as §1; format: ADME, organism-based; conditions: in vivo; in short: as §2
# Rattus norvegicus [13] = organism: Rattus norvegicus; assay: as §3; format: ADME, organism-based; conditions: in vivo; in short: as §2
# Rattus norvegicus [14] = organism: Rattus norvegicus; assay: as §4; format: ADME, organism-based; conditions: in vivo; in short: as §2
# [15] = target: T2, Estrogen receptor (Rattus norvegicus); conditions: at 1 mg/kg; remark: listed apart in the source
# [16] = target: T2, Estrogen receptor (Rattus norvegicus); conditions: at 1 mg/kg; remark: listed apart in the source
# T3 sequence (Q92731 whole entry): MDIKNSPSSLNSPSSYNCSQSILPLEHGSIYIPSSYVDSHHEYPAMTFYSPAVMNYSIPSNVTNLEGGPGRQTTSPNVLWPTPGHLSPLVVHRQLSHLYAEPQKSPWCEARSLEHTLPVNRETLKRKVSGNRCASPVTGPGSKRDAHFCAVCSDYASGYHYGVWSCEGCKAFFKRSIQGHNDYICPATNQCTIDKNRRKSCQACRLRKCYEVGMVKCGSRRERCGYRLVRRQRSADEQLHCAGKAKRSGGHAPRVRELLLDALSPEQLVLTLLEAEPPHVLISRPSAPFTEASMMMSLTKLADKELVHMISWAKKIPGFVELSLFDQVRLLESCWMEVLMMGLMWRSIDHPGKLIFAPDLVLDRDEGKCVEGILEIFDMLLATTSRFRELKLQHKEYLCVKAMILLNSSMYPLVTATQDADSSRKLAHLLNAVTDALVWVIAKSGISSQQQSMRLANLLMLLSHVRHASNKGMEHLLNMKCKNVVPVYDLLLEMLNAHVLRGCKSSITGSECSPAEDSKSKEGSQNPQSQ
SMILES,IC50 (Estrogen receptor [1]),Antagonism [2],IC50 (Estrogen receptor beta [3]),Estrogenic effect [5],IC50 (Estrogen receptor beta [7]),IC50 (Estrogen receptor [8]),also measured
Oc1ccc([C@@H]2Sc3c(ccc(O)c3F)O[C@@H]2c2ccc(OCCN3CCCCC3)cc2)cc1,2.5 nM,76%,13.2 nM,7%,177 nM,0.8 nM,clearance [4]: 16 mL/min/kg; bioavailability [6]: 22%; half-life [9]: 2.4 h
Oc1ccc2c(c1)S[C@@H](c1ccccc1O)[C@@H](c1ccc(OCCN3CCCCC3)cc1)O2,,,1.1 nM,,,1.3 nM,
Oc1ccc([C@@H]2Sc3c(ccc(O)c3Cl)O[C@@H]2c2ccc(OCCN3CCCCC3)cc2)cc1,1 nM,67%,14 nM,27%,64 nM,2.4 nM,
CC1CCCC(C)N1CCOc1ccc([C@@H]2Oc3ccc(O)cc3S[C@@H]2c2cccc(O)c2)cc1 (stereo partly specified),,43%,350 nM,30%,,3.4 nM,IC50 (Estrogen receptor beta [10]): Not Active; IC50 (Estrogen receptor [11]): Not Active
CCc1c(O)ccc2c1O[C@H](c1ccc(OCCN3CCCCC3)cc1)[C@H](c1ccc(O)cc1)S2,,,25 nM,,,4.7 nM,
Oc1ccc([C@@H]2Sc3cc(O)cc(Cl)c3O[C@@H]2c2ccc(OCCN3CCCCC3)cc2)cc1,25.4 nM,,105 nM,,1010 nM,5.3 nM,
Oc1ccc([C@@H]2Sc3c(Cl)cc(O)cc3O[C@@H]2c2ccc(OCCN3CCCCC3)cc2)cc1,3.4 nM,68%,8 nM,12%,121 nM,0.51 nM,
Oc1cccc([C@H]2Sc3cc(O)ccc3O[C@H]2c2ccc(OCCN3CCOCC3)cc2)c1,4.7 nM,54%,318 nM,29%,65.3 nM,3.8 nM,
Cc1c(O)ccc2c1O[C@H](c1ccc(OCCN3CCCCC3)cc1)[C@H](c1ccc(O)cc1)S2,9.3 nM,29%,54 nM,27%,68.3 nM,1.2 nM,
CCc1cc(O)cc2c1S[C@@H](c1ccc(O)cc1)[C@@H](c1ccc(OCCN3CCCCC3)cc1)O2,342 nM,,185 nM,,1460 nM,53.3 nM,
Oc1cccc([C@H]2Sc3cc(O)ccc3O[C@H]2c2ccc(OCCNC3CCCCCC3)cc2)c1,3.5 nM,57%,103 nM,22%,67 nM,1.2 nM,
Oc1ccc([C@@H]2Sc3cc(O)ccc3O[C@@H]2c2ccc(OCCN3CCCCC3)cc2)cc1 (stereo in doubt; 11L) [listing 1 of 2 here],,,,,,,CL (Rattus norvegicus [12]): 31 mL/min/kg; F (Rattus norvegicus [13]): 10%; T1/2 (Rattus norvegicus [14]): 1.6 h
Oc1ccc([C@@H]2Sc3cc(O)ccc3O[C@@H]2c2ccc(OCCN3CCCCC3)cc2)cc1 (stereo in doubt; 11) [listing 2 of 2 here],,,,,,,CL (Rattus norvegicus [12]): 5 mL/min/kg; F (Rattus norvegicus [13]): 31%; T1/2 (Rattus norvegicus [14]): 3.8 h
Oc1ccc([C@@H]2Sc3cc(O)ccc3O[C@@H]2c2ccc(OCCN3CCCCC3)cc2)cc1 (stereo in doubt; 11L) [listing 2 of 2 here],,,,,,,Antagonism [15]: 16%; Estrogenic effect [16]: 1%
Cc1cc(O)cc2c1S[C@@H](c1ccc(O)cc1)[C@@H](c1ccc(OCCN3CCCCC3)cc1)O2,5.5 nM,,46.2 nM,,200 nM,2 nM,clearance [4]: 51 mL/min/kg; bioavailability [6]: 6%; half-life [9]: 2.7 h
Oc1ccc([C@H]2Sc3c(ccc(O)c3F)O[C@H]2c2ccc(OCCN3CCCCC3)cc2)cc1,,,18 nM,,,1 nM,Antagonism [15]: 100%; Estrogenic effect [16]: 1%; clearance [4]: 18 mL/min/kg; bioavailability [6]: 37%; half-life [9]: 3.1 h
CN(C)CCOc1ccc([C@@H]2Oc3ccc(O)cc3S[C@@H]2c2cccc(O)c2)cc1,2.3 nM,34%,129 nM,69%,7.3 nM,1.4 nM,
CC1CCN(CCOc2ccc([C@@H]3Oc4ccc(O)cc4S[C@@H]3c3cccc(O)c3)cc2)CC1,4 nM,59%,109 nM,29%,132 nM,0.8 nM,
Oc1ccc([C@@H]2Sc3c(F)cc(O)cc3O[C@@H]2c2ccc(OCCN3CCCCC3)cc2)cc1,6.1 nM,89%,13 nM,-2%,516 nM,0.5 nM,clearance [4]: 41 mL/min/kg; bioavailability [6]: 4.4%; half-life [9]: 5.9 h
Oc1ccc([C@H]2Sc3cc(O)ccc3O[C@H]2c2ccc(OCCN3CCCCC3)cc2)cc1,,,,,,,Estrogenic effect [16]: 9%; clearance [4]: 10 mL/min/kg; bioavailability [6]: 62%; half-life [9]: 3.4 h
Oc1ccc([C@@H]2Sc3c(O)cc(O)cc3O[C@@H]2c2ccc(OCCN3CCCCC3)cc2)cc1,,64%,788 nM,7%,,25 nM,

# The next lines start with results.
IC50 (Estrogen receptor [1]),Antagonism [2],IC50 (Estrogen receptor beta [3]),Estrogenic effect [5],IC50 (Estrogen receptor beta [7]),IC50 (Estrogen receptor [8]),SMILES,also measured
5 nM,67%,44.4 nM,1%,239 nM,1.8 nM,Oc1ccc([C@@H]2Sc3ccc(O)cc3O[C@@H]2c2ccc(OCCN3CCCCC3)cc2)cc1,clearance [4]: 154 mL/min/kg; bioavailability [6]: 0%; half-life [9]: 2.2 h
,,595 nM,,,34.9 nM,Cc1cc2c(cc1O)O[C@H](c1ccc(OCCN3CCCCC3)cc1)[C@H](c1ccc(O)cc1)S2,
1.7 nM,77%,37 nM,22%,40.1 nM,0.9 nM,Oc1cccc([C@H]2Sc3cc(O)ccc3O[C@H]2c2ccc(OCCN3CCCC3)cc2)c1,
274 nM,,792 nM,,> 1000 nM,41.1 nM,COc1ccc(C2Sc3cc(O)ccc3OC2c2ccc(OCCN3CCCCC3)cc2)cc1 (stereo unspecified),
61 nM,,520 nM,,3020 nM,23.1 nM,Oc1ccc([C@@H]2Sc3cc(Cl)c(O)cc3O[C@@H]2c2ccc(OCCN3CCCCC3)cc2)cc1,
5.4 nM,78%,115 nM,12%,157 nM,4.1 nM,Oc1cccc([C@H]2Sc3cc(O)ccc3O[C@H]2c2ccc(OCCN3CCCCC3)cc2)c1,
94 nM,9.5%,66.6 nM,5%,1550 nM,3.8 nM,Oc1ccc2c(c1)SC(c1ccc(F)cc1)C(c1ccc(OCCN3CCCCC3)cc1)O2 (stereo unspecified),
,77%,,5%,,,Oc1ccc([C@@H]2Sc3cc(O)ccc3O[C@@H]2c2ccc(OCCN3CCCCC3)cc2)cc1 (stereo in doubt; 11) [listing 1 of 2 here],
,,300 nM,,,11.9 nM,Oc1ccc2c(c1)SC(c1ccccc1)C(c1ccc(OCCN3CCCCC3)cc1)O2 (stereo unspecified),
14.8 nM,36%,73 nM,38%,2370 nM,5.4 nM,Oc1ccc([C@@H]2Sc3cc(O)c(Cl)cc3O[C@@H]2c2ccc(OCCN3CCCCC3)cc2)cc1,
,53%,413 nM,13%,,13.5 nM,Oc1ccc([C@@H]2Sc3cc(O)c(F)cc3O[C@@H]2c2ccc(OCCN3CCCCC3)cc2)cc1,
22.6 nM,-4%,343 nM,12%,690 nM,5.3 nM,Cc1cc(O)cc2c1O[C@H](c1ccc(OCCN3CCCCC3)cc1)[C@H](c1ccc(O)cc1)S2,
3.6 nM,90%,250 nM,16%,245 nM,3 nM,Oc1cccc(C2Sc3cc(O)ccc3OC2c2ccc(OCCN3CCCCC3)cc2)c1 (stereo unspecified),
